Key:
Assay type in all cases: cell-based
Settings in all cases: COS-7
[1] = biological target: T1, Ectonucleotide pyrophosphatase/phosphodiesterase family member 1 (Homo sapiens) (UniProt P22413); test: Inhibition of human NPP1 expressed in COS7 cells assessed as production of p-nitrophenol using pnp-TMP as the substrate at 100 uM after 15 mins […]
T1 sequence (whole entry): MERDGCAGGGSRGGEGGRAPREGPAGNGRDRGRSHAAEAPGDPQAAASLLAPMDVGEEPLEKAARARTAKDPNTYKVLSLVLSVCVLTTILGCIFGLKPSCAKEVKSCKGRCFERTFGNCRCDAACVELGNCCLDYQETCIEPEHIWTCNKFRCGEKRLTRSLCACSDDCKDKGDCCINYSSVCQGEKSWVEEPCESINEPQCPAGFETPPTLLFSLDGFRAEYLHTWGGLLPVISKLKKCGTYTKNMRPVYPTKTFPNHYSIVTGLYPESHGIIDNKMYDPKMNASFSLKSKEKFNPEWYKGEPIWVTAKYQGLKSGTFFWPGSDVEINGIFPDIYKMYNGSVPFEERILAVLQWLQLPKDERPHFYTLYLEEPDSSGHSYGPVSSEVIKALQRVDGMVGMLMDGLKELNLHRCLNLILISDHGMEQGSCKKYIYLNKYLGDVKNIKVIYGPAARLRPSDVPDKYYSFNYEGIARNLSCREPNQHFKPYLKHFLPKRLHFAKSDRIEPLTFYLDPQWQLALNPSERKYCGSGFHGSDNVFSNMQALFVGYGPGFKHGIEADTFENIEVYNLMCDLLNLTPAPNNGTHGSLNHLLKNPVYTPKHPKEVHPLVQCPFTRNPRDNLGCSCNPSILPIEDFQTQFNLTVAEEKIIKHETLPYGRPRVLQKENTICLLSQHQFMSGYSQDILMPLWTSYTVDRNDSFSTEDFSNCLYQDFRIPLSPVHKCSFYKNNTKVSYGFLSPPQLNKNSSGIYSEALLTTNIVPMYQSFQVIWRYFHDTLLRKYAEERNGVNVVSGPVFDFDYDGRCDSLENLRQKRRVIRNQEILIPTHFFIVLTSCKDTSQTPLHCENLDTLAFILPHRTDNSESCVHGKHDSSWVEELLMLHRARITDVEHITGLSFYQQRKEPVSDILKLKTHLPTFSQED
In short: (§1)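 Human NPP1, NPP2 (membrane lysate or conditioned medium for the secreted form) or NPP3 from transfected COS-7 cells, preincubated 3 min at 37 °C in 50 mM Tris pH 8.5 buffer with CaCl2, NaCl and KCl. Substrate and inhibitor both at 100 μM final. pnp-TMP: p-nitrophenol read at 405 nm at 15 min. ATP or Ap5A: stopped at 30 min with perchloric acid, then HPLC. Results as % residual activity versus control; three to six experiments in triplicate.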

[2] = biological target: T2, Ectonucleoside triphosphate diphosphohydrolase 2 (Homo sapiens) (UniProt Q9Y5L3); test: Activity of human NTPDase2 expressed in COS7 cells assessed as amount of inorganic phosphate released using ATP as the substrate at 100 uM after 15 mins by malachite green reagent method
T2 sequence (whole entry): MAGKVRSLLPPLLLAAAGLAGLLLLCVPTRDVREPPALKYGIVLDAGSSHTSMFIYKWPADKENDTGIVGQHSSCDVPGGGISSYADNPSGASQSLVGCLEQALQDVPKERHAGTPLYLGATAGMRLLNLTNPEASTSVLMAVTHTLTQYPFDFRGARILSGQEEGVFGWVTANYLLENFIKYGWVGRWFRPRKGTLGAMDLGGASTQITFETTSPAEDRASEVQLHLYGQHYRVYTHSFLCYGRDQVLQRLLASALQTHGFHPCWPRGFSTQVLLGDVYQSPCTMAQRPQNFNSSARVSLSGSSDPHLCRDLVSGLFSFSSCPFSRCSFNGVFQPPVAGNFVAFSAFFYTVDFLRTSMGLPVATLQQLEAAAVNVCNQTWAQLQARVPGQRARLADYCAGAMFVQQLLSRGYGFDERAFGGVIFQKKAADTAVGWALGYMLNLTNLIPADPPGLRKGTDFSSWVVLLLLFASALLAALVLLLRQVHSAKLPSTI
In short: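 Crude membrane-enriched protein extract of transiently transfected COS-7 cells, preincubated 3 min at 37 °C in Tris-Ringer buffer pH 7.3. Reaction started with 100 μM ATP, or with the analogue alone at 100 μM to test it as substrate. Stopped after 15 min with malachite green reagent; released Pi read at 630 nm. Mean ± SD, n = 3.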

[3] = biological target: T3, Ectonucleotide pyrophosphatase/phosphodiesterase family member 3 (Homo sapiens) (UniProt O14638); test: Inhibition of human NPP3 expressed in COS7 cells assessed as production of p-nitrophenol using pnp-TMP as the substrate at 100 uM after 15 mins by malachite green reagent method; in short: as §1
T3 sequence (whole entry): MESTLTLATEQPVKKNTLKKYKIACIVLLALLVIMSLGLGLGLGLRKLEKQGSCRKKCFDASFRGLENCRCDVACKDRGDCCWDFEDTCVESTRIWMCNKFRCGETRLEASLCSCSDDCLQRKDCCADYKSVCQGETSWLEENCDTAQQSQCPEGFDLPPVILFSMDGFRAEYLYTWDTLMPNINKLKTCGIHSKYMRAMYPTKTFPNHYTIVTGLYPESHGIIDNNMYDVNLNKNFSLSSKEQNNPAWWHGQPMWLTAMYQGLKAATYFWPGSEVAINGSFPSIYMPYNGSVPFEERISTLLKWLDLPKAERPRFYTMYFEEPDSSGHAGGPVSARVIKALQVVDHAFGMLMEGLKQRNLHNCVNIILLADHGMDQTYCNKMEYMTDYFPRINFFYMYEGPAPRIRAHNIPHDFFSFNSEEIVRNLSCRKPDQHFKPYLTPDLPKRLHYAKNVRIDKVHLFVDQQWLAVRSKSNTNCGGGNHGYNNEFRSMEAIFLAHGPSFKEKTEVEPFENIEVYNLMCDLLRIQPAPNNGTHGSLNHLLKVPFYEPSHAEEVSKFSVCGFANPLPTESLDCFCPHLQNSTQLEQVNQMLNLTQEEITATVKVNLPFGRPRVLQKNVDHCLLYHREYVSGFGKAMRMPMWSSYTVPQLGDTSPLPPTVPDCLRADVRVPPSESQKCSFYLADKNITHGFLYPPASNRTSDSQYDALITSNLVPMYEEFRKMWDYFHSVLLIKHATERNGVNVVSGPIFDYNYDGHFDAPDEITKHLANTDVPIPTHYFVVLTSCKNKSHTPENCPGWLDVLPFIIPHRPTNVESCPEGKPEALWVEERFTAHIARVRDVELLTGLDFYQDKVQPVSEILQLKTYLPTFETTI

Row | Structure (SMILES) | inhibition [1] | Activity [2] | inhibition [3]
1 | BP(=O)(OP(=O)(O)CP(=O)(O)OC[C@H]1O[C@@H](n2cnc3c(N)ncnc32)C[C@@H]1O)OP(=O)(O)CP(=O)(O)OC[C@H]1O[C@@H](n2cnc3c(N)ncnc32)C[C@@H]1O | > 90% | 0.2% | 30%
2 | Nc1ncnc2c1ncn2[C@@H]1O[C@H](COP(=O)(O)CP(=O)(O)OP(=O)(O)CP(=O)(O)OC[C@H]2O[C@@H](n3cnc4c(N)ncnc43)[C@H](O)[C@@H]2O)[C@@H](O)[C@H]1O | > 90% | 0.1% | 30%
3 | Nc1ncnc2c1ncn2[C@H]1C[C@H](O)[C@@H](COP(=O)(O)CP(=O)(O)OP(=O)(O)CP(=O)(O)OC[C@H]2O[C@@H](n3cnc4c(N)ncnc43)C[C@@H]2O)O1 | > 90% |  | 30%
4 | BP(=O)(OP(=O)(O)CP(=O)(O)OC[C@H]1O[C@@H](n2cnc3c(N)ncnc32)[C@H](O)[C@@H]1O)OP(=O)(O)CP(=O)(O)OC[C@H]1O[C@@H](n2cnc3c(N)ncnc32)[C@H](O)[C@@H]1O | > 90% |  | 30%

Source: ChEMBL document CHEMBL1799960, “Diadenosine 5',5''-(boranated)polyphosphonate analogues as selective nucleotide pyrophosphatase/phosphodiesterase inhibitors” (J Med Chem, 2010)
